According to ChEMBL document CHEMBL1123566, “Synthesis and cardiac electrophysiological activity of 2- and 3-[(substituted phenyl)alkyl]quinuclidines. Structure-activity relationships” (1987):
Where “and” joins values, the source holds several entries; their conditions need not be identical. Equal values may be shown once.

Experiments:
Canis familiaris [1] = organism: Canis familiaris; test: In vitro electrophysiological evaluation in canine cardiac Purkinje fibres reported as percent change Vmax concentration range of 0.1-100 uM; Minimal (<IO%increase or a decrease in CT); format: functional; details: Canis lupus familiaris; Purkinje fiber
Summary of the method: (§1)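 Canine cardiac Purkinje fibres, intracellular microelectrode recording, paced at a basic cycle length of 1 s. APD95 and Vmax read simultaneously. Compound: 10 mM stock in deionized water, diluted into Tyrode's solution, tested over the stated concentration range. Each fibre used once as its own control. Result is % change from control, given at 10 µM or as the maximum with its concentration. M = <10% decrease or an increase in Vmax.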

Canis familiaris [2] = organism: Canis familiaris; test: In vitro electrophysiological evaluation in canine cardiac Purkinje fibres reported as percent change Vmax concentration range of 0.1-10 uM; Minimal (<IO%increase or a decrease in CT); format: functional; details: Canis lupus familiaris; Purkinje fiber; summary of the method: as §1
Canis familiaris [3] = organism: Canis familiaris; test: In vitro electrophysiological evaluation in canine cardiac Purkinje fibres reported as maximum percent change Vmax concentration range of 0.1-10 uM; Minimal (<IO%increase or a decrease in CT); format: functional; details: Canis lupus familiaris; Purkinje fiber; summary of the method: as §1
Canis familiaris [4] = organism: Canis familiaris; test: In vitro electrophysiological activity in canine cardiac Purkinje fibres given as maximum % change for action potential duration at 0.1-100 uM concentration; format: functional, Canis lupus familiaris, Purkinje fiber
Summary of the method: (§2)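 Canine cardiac Purkinje fibres, intracellular recording at 1 s basic cycle length, over cumulative concentration ranges. Compound 10 mM stock in deionized water diluted into Tyrode's. Each fibre used once as its own control. Value is the maximum % change from control in APD at 95% repolarization, with the concentration where it occurred; both values given if a biphasic response (>20% reversal) occurred.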

Canis familiaris [5] = organism: Canis familiaris; test: In vitro electrophysiological activity in canine cardiac Purkinje fibres given as maximum % change for action potential duration at 0.1-10 uM concentration; format: functional, Canis lupus familiaris, Purkinje fiber; summary of the method: as §2
Canis familiaris [6] = organism: Canis familiaris; test: In vitro electrophysiological evaluation in canine cardiac Purkinje fibres reported as % change for action potential duration at 0.1-10 uM concentration range; format: functional, Canis lupus familiaris, Purkinje fiber; summary of the method: as §1
Canis familiaris [7] = organism: Canis familiaris; test: In vitro electrophysiological evaluation in canine cardiac Purkinje fibres reported as maximum percent change Vmax concentration range of 0.1-100 uM; format: functional; details: Canis lupus familiaris; Purkinje fiber; summary of the method: as §1
Canis familiaris [8] = organism: Canis familiaris; test: In vitro electrophysiological evaluation in canine cardiac Purkinje fibres reported as % change for action potential duration at 0.1-100 uM concentration range; format: functional, Canis lupus familiaris, Purkinje fiber; summary of the method: as §1
Canis familiaris [9] = organism: Canis familiaris; test: In vitro electrophysiological evaluation in canine cardiac ventricular muscle reported as maximum % change for conduction time(CT) at 0.1-10 uM concentration range; Minimal (<10% decrease or increase in CT).; format: functional, Canis lupus familiaris, Muscle tissue
Summary of the method: (§3)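 Canine right ventricle and papillary muscle strips in oxygenated Tyrode's solution, fitted with stimulating and recording electrodes. The extra-stimulus conduction-interval method was adapted for in vitro use. FRP and CT were read from a conduction-interval curve before and after various compound concentrations, and expressed as percent change from control. Compounds were taken from 10 mM deionized-water stock into Tyrode's. Each strip was used once as its own control.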

Canis familiaris [10] = organism: Canis familiaris; test: In vitro electrophysiological evaluation in canine cardiac ventricular muscle reported as % change for the functional refractory period (FRP) at 10 uM at concentration range of 0.1-10 uM; design: species or system Canis lupus familiaris, Muscle tissue; summary of the method: as §3
Canis familiaris [11] = organism: Canis familiaris; test: In vitro electrophysiological evaluation in canine cardiac ventricular muscle reported as % change for conduction time(CT) at 10 uM at 0.1-10 uM concentration range; Minimal (<10% decrease or increase in CT).; format: functional, Canis lupus familiaris, Muscle tissue
Canis familiaris [12] = organism: Canis familiaris; test: In vitro electrophysiological evaluation in canine cardiac ventricular muscle reported as maximum % change for functional refractory period (FRP) at 0.1-10 uM concentration range; concentration at which it occurred is 10 uM; design: species or system Canis lupus familiaris, Muscle tissue; summary of the method: as §3
Canis familiaris [13] = organism: Canis familiaris; test: In vitro electrophysiological evaluation in canine cardiac Purkinje fibres reported as percent change Vmax at 10 uM at concentration range of 0.1-100 uM; Minimal (<10% decrease or increase in V max).; format: functional, organism-based; details: Canis lupus familiaris, Purkinje fiber; summary of the method: as §1
Canis familiaris [14] = organism: Canis familiaris; test: In vitro electrophysiological evaluation in canine cardiac Purkinje fibres reported as percent change Vmax at 10 uM at concentration range of 1-100 uM; Minimal (<10% decrease or increase in V max).; format: functional; details: Canis lupus familiaris, Purkinje fiber; summary of the method: as §1
Canis familiaris [15] = organism: Canis familiaris; test: In vitro electrophysiological evaluation in canine cardiac Purkinje fibres reported as maximum percent change Vmax concentration range of 0.1-100 uM; Minimal (<10% decrease or increase in V max).; format: functional; details: Canis lupus familiaris; Purkinje fiber; summary of the method: as §1
Canis familiaris [16] = organism: Canis familiaris; test: In vitro electrophysiological evaluation in canine cardiac Purkinje fibres reported as % change for action potential duration at 10 uM at 1-100 uM concentration range; format: functional, Canis lupus familiaris, Purkinje fiber; summary of the method: as §1
Canis familiaris [17] = organism: Canis familiaris; test: In vitro electrophysiological evaluation in canine cardiac Purkinje fibres reported as % change for action potential duration at a concentration of 10 uM; format: functional, Canis lupus familiaris, Purkinje fiber; summary of the method: as §1
Canis familiaris [18] = organism: Canis familiaris; test: (§4) In vitro electrophysiological activity in canine cardiac occurred is 100 uM; format: functional, Canis lupus familiaris, Heart
Canis familiaris [19] = organism: Canis familiaris; test: In vitro electrophysiological activity in canine cardiac occurred is 10 uM; format: functional, Canis lupus familiaris, Heart
Canis familiaris [20] = organism: Canis familiaris; test: In vitro electrophysiological evaluation in canine cardiac ventricular muscle reported as maximum % change for functional refractory period (FRP) at 0.1-100 uM concentration range; concentration at which it occurred is 100 uM; design: species or system Canis lupus familiaris, Muscle tissue; summary of the method: as §3
Canis familiaris [21] = organism: Canis familiaris; test: In vitro electrophysiological evaluation in canine cardiac ventricular muscle reported as % change for conduction time(CT) at 10 uM at 0.1-100 uM concentration range; Minimal (<10% decrease or increase in CT).; format: functional, Canis lupus familiaris, Muscle tissue
Canis familiaris [22] = organism: Canis familiaris; test: In vitro electrophysiological evaluation in canine cardiac ventricular muscle reported as maximum % change for conduction time(CT) at 0.1-100 uM concentration range; Minimal (<10% decrease or increase in CT).; format: functional, Canis lupus familiaris, Muscle tissue; summary of the method: as §3
Canis familiaris [23] = organism: Canis familiaris; test: In vitro electrophysiological evaluation in canine cardiac Purkinje fibres reported as maximum percent change Vmax concentration range of 1-100 uM; Minimal (<10% decrease or increase in V max).; format: functional; details: Canis lupus familiaris; Purkinje fiber; summary of the method: as §1
Canis familiaris [24] = organism: Canis familiaris; test: (§5) In vitro electrophysiological evaluation in canine cardiac occurred is 100 uM; format: functional; details: Canis lupus familiaris; Heart
Canis familiaris [25] = organism: Canis familiaris; test: as §4; format: functional, Canis lupus familiaris, Heart; remark: listed apart in the source
Canis familiaris [26] = organism: Canis familiaris; test: In vitro electrophysiological evaluation in canine cardiac ventricular muscle reported as maximum % change for functional refractory period (FRP) at 0.1-100 uM concentration range; concentration at which it occurred is 10 uM; design: species or system Canis lupus familiaris, Muscle tissue; summary of the method: as §3
Canis familiaris [27] = organism: Canis familiaris; test: In vitro electrophysiological evaluation in canine cardiac ventricular muscle reported as % change for the functional refractory period (FRP) at 10 uM at concentration range of 0.1-100 uM; design: species or system Canis lupus familiaris, Muscle tissue; summary of the method: as §3
Canis familiaris [28] = organism: Canis familiaris; test: In vitro electrophysiological evaluation in canine cardiac Purkinje fibres reported as percent change Vmax at 10 uM at concentration range of 0.1-100 uM.; format: functional, organism-based; details: Canis lupus familiaris, Purkinje fiber; summary of the method: as §1
Canis familiaris [29] = organism: Canis familiaris; test: as §5; format: functional; details: Canis lupus familiaris; Heart; remark: listed apart in the source
Canis familiaris [30] = organism: Canis familiaris; test: In vitro electrophysiological evaluation in canine cardiac Purkinje fibres reported as % change for action potential duration at 10 uM at 0.1-100 uM concentration range; format: functional, Canis lupus familiaris, Purkinje fiber; summary of the method: as §1
Canis familiaris [31] = organism: Canis familiaris; test: In vitro electrophysiological evaluation in canine cardiac Purkinje fibres reported as percent change Vmax at 10 uM at concentration range of 1-100 uM; format: functional; details: Canis lupus familiaris, Purkinje fiber; summary of the method: as §1
Canis familiaris [32] = organism: Canis familiaris; test: In vitro electrophysiological evaluation in canine cardiac ventricular muscle reported as maximum % change for functional refractory period (FRP) at 0.1-100 uM concentration range; concentration at which it occurred is 100 uM.; design: species or system Canis lupus familiaris, Muscle tissue; summary of the method: as §3

SMILES	Vmax (Canis familiaris [13])	Vmax (Canis familiaris [14])	Vmax (Canis familiaris [15])	APD95 (Canis familiaris [16])	APD95 (Canis familiaris [17])	APD95 (Canis familiaris [18])	APD95 (Canis familiaris [19])	FRP (Canis familiaris [20])	CT (Canis familiaris [21])	CT (Canis familiaris [22])	Vmax (Canis familiaris [23])	Vmax (Canis familiaris [24])	FRP (Canis familiaris [27])	Vmax (Canis familiaris [29])	APD95 (Canis familiaris [30])	also measured
CCCCCCC[N+]12CCC(CC1)C(CCc1ccc(Cl)cc1)C2.[Br-] (stereo unspecified)	–	–	–	–	–	–	–	–	–	–	–	–	–	–	–	Vmax (Canis familiaris [1]): < 10%; Vmax (Canis familiaris [2]): < 10%; Vmax (Canis familiaris [3]): < 10%; APD95 (Canis familiaris [4]): 23%; APD95 (Canis familiaris [5]): 26%; APD95 (Canis familiaris [6]): 23%; Vmax (Canis familiaris [7]): -58%; APD95 (Canis familiaris [8]): 22%
CC(=O)C(CC1C(=O)C2CCN1CC2)C(=O)c1ccccc1.Cl (stereo unspecified)	< 10%	< 10%	< 10%	-5%	-6%	-19%	-6%	–	–	–	–	–	–	–	–	CT (Canis familiaris [9]): <10%; FRP (Canis familiaris [10]): 14%; CT (Canis familiaris [11]): <10%; FRP (Canis familiaris [12]): 20%
CS(=O)(=O)Nc1cc(C(=O)CCC2C(=O)C3CCN2CC3)ccc1Cl.Cl (stereo unspecified)	< 10%	–	–	-3%	-4%	17%	–	21% and 32% and 15%	<10%	<10%	< 10%	-28%	–	–	–	APD95 (Canis familiaris [25]): 21%
CCOC(=O)C(CC1C(=O)C2CCN1CC2)C(=O)c1ccc([N+](=O)[O-])cc1.Cl (stereo unspecified)	< 10%	–	–	–	2%	-12% and 0% and -5%	23% and 22%	38%	<10%	<10%	–	–	22% and 35%	-26% and -13% and -18%	23% and 22%	FRP (Canis familiaris [26]): 22%; Vmax (Canis familiaris [28]): -12%
CCOC(=O)C(CC1C(=O)C2CCN1CC2)C(=O)c1ccc(NS(C)(=O)=O)cc1.Cl (stereo unspecified)	–	< 10%	–	12%	11%	39% and 40%	–	7% and 16%	<10%	<10%	< 10%	-36%	5% and 9%	–	–	Vmax (Canis familiaris [31]): -24%
CS(=O)(=O)Nc1ccc(C(=O)CCC2C(=O)C3CCN2CC3)cc1.Cl (stereo unspecified)	< 10%	< 10%	< 10%	5%	16%	36% and 18%	–	–	<10%	<10%	< 10%	–	18% and 12% and 13%	-24%	-1% and 10%	FRP (Canis familiaris [32]): 32% and 21% and 24%; APD (Canis familiaris [30]): 24%
